SMILES strings stand for the structures. pEC50, pKi: −log10 of the molar value.

Test [1] concerns the target T1, Urotensin-2 receptor (Homo sapiens, UniProt Q9UKP6).
T1 sequence (Q9UKP6 whole entry): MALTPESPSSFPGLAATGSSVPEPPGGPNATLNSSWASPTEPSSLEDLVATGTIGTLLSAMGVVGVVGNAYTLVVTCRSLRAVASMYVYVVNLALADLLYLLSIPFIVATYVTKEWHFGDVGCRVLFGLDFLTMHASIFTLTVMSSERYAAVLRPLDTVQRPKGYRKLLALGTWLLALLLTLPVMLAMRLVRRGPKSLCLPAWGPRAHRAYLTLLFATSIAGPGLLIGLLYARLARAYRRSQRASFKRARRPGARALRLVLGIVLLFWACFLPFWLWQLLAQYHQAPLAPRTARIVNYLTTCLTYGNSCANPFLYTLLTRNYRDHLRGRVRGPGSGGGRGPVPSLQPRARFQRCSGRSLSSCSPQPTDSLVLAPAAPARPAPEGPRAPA
Nature of the test: Displacement of [125I]-URP or human [125I[-urotensin-2 from human urotensin 2 receptor expressed in HEK293 or CHOK1 cells after 2 hrs by gamma-counting assay. It is filed as cell-based.

Test [2] concerns the target T2, Urotensin-2 receptor (Rattus norvegicus) (UniProt P49684).
T2 sequence (whole entry): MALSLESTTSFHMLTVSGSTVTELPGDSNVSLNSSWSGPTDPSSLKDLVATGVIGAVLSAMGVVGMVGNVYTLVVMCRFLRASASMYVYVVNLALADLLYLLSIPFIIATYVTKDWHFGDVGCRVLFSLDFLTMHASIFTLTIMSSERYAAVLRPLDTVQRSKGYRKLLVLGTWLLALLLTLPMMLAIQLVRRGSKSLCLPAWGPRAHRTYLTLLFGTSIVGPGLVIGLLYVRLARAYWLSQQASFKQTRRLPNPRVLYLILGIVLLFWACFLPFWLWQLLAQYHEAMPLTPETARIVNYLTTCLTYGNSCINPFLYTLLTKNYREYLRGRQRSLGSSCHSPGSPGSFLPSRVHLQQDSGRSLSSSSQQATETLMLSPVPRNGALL
The test can be described thus: Agonist activity at urotensin 2 receptor in Sprague-Dawley rat thoracic aortic ring assessed as induction of contraction at 10 uM relative to KCl-induced contraction. The method, boiled down: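 Male Sprague-Dawley rats, 250-300 g. Aortic rings were held in a 5-mL organ bath of oxygenated Krebs-Henseleit buffer. Each vessel was first challenged with KCl, 40 mM final in the bath. Peptides were added cumulatively from 10−11 to 10−5 M. Each contraction was taken as a percentage of the KCl response, divided by the response to hU-II (10−7 M).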

Test [3] concerns the target T1, Urotensin-2 receptor. Nature of the test: Agonist activity at urotensin 2 receptor (unknown origin) expressed in HEK293 cells co-expressing Gq-polycistronic BRET biosensor assessed as induction of Gq activation measured for 5 mins by luminescence detection based BRET assay. It is filed as cell-based. On the technique in general: In BRET a luciferase serves as donor, and the signal depends on an acceptor being close.

`CC(C)[C@H](NC(=O)[C@@H]1CSSC[C@H](NC(=O)[C@H](C)N)C(=O)N(C)[C@@H](Cc2ccccc2)C(=O)N[C@@H](Cc2c[nH]c3ccccc23)C(=O)N[C@@H](CCCCN)C(=O)N[C@@H](Cc2ccc(O)cc2)C(=O)N1)C(=O)O` gave a negative logarithm of the Ki (pKi) at Urotensin-2 receptor [1] of 6.61. Also, in test [2], the Activity was found to be 51%. The pEC50 on Urotensin-2 receptor [3] was 6.98.

Turning to `CC(C)[C@H](NC(=O)[C@@H]1CSSC[C@H](NC(=O)[C@H](CC(=O)O)NC(=O)[C@@H]2CCCN2C(=O)[C@@H](NC(=O)[C@@H](N)CCC(=O)O)[C@@H](C)O)C(=O)N[C@@H](Cc2ccccc2)C(=O)N[C@@H](Cc2c[nH]c3ccccc23)C(=O)N[C@@H](CCCCN)C(=O)N(C)[C@@H](Cc2ccc(O)cc2)C(=O)N1)C(=O)O`, the pKi on Urotensin-2 receptor [1] was 5.67. Also, the Activity in test [2] amounted to 71%.

One may read the pKi as the negative decadic logarithm of the Ki, by convention in mol/L. The pEC50 is the EC50 on a negative log10 scale, so that one unit is a factor of ten.

Source of the values: ChEMBL document CHEMBL4368906 (J Med Chem, 2019).
